For 13 molecules, Ki results are on record in BindingDB's records for doi:10.1021/jm980408v (University of Kuopio, 1999).

In general, pKi refers to the Ki on a negative log10 scale, so that one unit is a factor of ten. Higher therefore signals a small Ki.

pKi: −log10 of the molar value.

This experiment deals with Histamine H3 receptor (Rattus norvegicus, UniProt Q9QYN8). As to the kind of experiment: Affinity for histamine H3 receptor in rat cerebral cortex. In outline: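 Affinity for the H3 receptor measured in an in vitro binding assay by displacement of the radioligand [3H]R-(α)-methylhistamine.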
Chain of Histamine H3 receptor (Q9QYN8 whole entry): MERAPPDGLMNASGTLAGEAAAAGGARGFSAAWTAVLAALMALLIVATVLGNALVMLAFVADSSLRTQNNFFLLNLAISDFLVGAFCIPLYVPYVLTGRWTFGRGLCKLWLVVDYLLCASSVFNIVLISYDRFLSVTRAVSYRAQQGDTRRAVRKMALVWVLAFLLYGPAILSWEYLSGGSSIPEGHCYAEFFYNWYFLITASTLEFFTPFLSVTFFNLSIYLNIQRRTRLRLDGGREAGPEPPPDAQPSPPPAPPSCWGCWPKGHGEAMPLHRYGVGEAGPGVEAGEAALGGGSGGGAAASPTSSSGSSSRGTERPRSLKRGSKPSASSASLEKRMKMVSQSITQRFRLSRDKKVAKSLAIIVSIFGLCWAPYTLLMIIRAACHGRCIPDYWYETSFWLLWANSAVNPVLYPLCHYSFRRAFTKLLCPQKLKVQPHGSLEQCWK
Consider `N[C@H](COCc1ccc(Br)cc1)Cc1c[nH]cn1`, for which the pKi was 7.10. Under `N[C@H](COCc1ccccc1)Cc1c[nH]cn1` stands 7.30. On to `COC[C@@H](N)Cc1c[nH]cn1`, for which the pKi was 5.90. In turn, `N[C@@H](COCc1ccc(I)cc1)Cc1c[nH]cn1` showed a negative logarithm of the Ki (pKi) of 6.70. `N[C@@H](CO)Cc1c[nH]cn1`: the negative-log Ki (pKi) is 5.90. Under `N[C@@H](COCc1ccccc1)Cc1c[nH]cn1` stands 6.50.

In the case of `N[C@H](COCC1CCCCC1)Cc1c[nH]cn1`, the pKi is 7.90.

`N[C@H](COCc1ccc(I)cc1)Cc1c[nH]cn1` had a pKi of 6.60. To `N[C@@H](COCc1ccc(Br)cc1)Cc1c[nH]cn1` belongs 6.70. The molecule `N[C@@H](COCC1CCCCC1)Cc1c[nH]cn1` gave a pKi of 6.80. Under `N[C@H](CO)Cc1c[nH]cn1` [HISTIDINOL] stands 6.60; under `Ic1ccc(COCCCc2c[nH]cn2)cc1` [Iodoproxyfan], 9.90; under `c1ccc(COCCCc2c[nH]cn2)cc1` [proxifan], 8.50.
